Consider twelve compounds from ChEMBL document CHEMBL1681679, “Investigation of a novel molecular descriptor for the lead optimization of 4-aminoquinazolines as vascular endothelial growth factor receptor-2 inhibitors: application for quantitative structure-activity relationship analysis in lead optimization” (Bioorg Med Chem Lett, 2011).

Each structure is given as a SMILES string.

As a reminder, the inhibition is the share of the control response that was lost under treatment. In general, IC50 refers to the concentration that gives 50% inhibition.

The first test deals with T1, Vascular endothelial growth factor receptor 2 (Homo sapiens, UniProt P35968). Nature of the test: Inhibition of human recombinant His-tagged VEGFR2 assessed as […] absorption at 10 uM by ELISA assay in presence of 20 uM ATP.
T1 sequence (P35968 whole entry): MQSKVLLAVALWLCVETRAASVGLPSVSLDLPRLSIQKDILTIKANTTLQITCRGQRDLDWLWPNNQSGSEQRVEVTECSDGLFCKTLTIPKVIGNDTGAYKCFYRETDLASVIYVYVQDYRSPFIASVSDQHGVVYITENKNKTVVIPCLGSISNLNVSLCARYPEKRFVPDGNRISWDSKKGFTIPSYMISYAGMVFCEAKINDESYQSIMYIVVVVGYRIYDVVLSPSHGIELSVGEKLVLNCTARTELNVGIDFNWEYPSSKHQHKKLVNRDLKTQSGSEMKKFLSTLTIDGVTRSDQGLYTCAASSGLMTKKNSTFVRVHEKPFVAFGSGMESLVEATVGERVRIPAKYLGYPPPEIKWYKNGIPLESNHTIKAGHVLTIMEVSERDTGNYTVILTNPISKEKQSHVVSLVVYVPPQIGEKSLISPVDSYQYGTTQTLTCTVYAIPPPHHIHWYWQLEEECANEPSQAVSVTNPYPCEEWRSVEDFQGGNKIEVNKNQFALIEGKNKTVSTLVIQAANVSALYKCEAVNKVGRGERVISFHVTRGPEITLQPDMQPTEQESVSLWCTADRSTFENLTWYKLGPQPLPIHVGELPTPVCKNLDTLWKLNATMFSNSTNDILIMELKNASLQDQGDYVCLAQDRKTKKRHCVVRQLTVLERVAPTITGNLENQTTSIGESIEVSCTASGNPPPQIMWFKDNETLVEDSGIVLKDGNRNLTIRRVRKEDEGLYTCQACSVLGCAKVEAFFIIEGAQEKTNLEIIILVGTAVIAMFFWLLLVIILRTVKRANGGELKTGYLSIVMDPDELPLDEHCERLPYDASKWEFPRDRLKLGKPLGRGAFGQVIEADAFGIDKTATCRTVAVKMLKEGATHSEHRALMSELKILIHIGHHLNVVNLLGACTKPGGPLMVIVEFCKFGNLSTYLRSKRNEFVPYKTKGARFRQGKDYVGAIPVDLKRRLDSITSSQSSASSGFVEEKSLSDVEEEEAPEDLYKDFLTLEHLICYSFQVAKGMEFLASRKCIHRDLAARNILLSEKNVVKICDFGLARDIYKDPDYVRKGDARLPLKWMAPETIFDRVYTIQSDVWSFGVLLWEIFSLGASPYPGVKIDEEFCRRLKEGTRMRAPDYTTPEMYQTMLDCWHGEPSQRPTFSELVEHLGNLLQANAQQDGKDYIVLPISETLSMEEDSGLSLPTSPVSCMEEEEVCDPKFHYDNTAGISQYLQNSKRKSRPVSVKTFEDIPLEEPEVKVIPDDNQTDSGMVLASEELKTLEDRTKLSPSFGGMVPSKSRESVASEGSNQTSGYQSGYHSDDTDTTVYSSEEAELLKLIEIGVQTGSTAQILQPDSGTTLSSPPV
Details: not given
The method in brief: (§1)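 Human N-terminal His6-tagged recombinant VEGFR2 kinase domain (aa790-end), 100 ng per well, with 20 μM ATP and 1.5 μM substrate peptide (final), in streptavidin-coated wells. Kinase buffer contains up to 1% DMSO. Read-out is ELISA absorbance at 450 nm. Each run includes blank, control, DMSO control and standard. Value is average percent inhibition at the stated final compound concentration, replicates assayed on separate days.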
Consider `COc1cc2ncnc(Nc3ccc(C)c(F)c3)c2cc1OC`, for which the inhibition came out at 66%.
Still for that read-out and setting: in the case of `COc1cc2ncnc(NC3CCCCC3)c2cc1OC` it was 17%; in that of `COc1cc2ncnc(Nc3ccc(Cl)cc3)c2cc1OC`, 4%.
With `COc1cc2ncnc(NC(C)C)c2cc1OC`, the inhibition stood at 13%.
Same read-out and setting: in the case of `COc1cc2ncnc(Nc3ccccc3)c2cc1OC` it was 19%; in that of `COc1cc2ncnc(Nc3ccc(F)cc3)c2cc1OC`, 6%; in that of `COc1cc2ncnc(Nc3ccc(C)c(Cl)c3)c2cc1OC`, 9%.
On the same count and under the same terms, to `COc1cc2ncnc(Nc3ccc(F)c(F)c3)c2cc1OC` belongs 5%; to `COc1cc2ncnc(OC(C)C)c2cc1OC`, 2%.
As to `CCOc1ncnc2cc(OC)c(OC)cc12`, the inhibition was determined as 0%.

In a further test the target is T1, Vascular endothelial growth factor receptor 2. Nature of the test: Inhibition of human recombinant His-tagged VEGFR2 assessed as […] absorption by ELISA assay in presence of 20 uM ATP.
Details: not given
For orientation: An ELISA detects its analyte on a solid surface through an enzyme-linked reagent.
With `Cc1cc(F)c(Nc2ncnc3cc(OCc4ccccc4)ccc23)cc1O`, the 50% inhibitory concentration (IC50) turned out to be 2 nM.

For another test the target is unchanged. Nature of the test: Inhibition of human recombinant His-tagged VEGFR2 assessed as […] absorption at 20 uM by ELISA assay in presence of 20 uM ATP.
Details: not given
The method in brief: as §1
In the case of `Cc1cc(F)c(Nc2ncnc3cc(OCc4ccccc4)ccc23)cc1O`, the inhibition is 37%.

For another test the target is unchanged. The conditions noted are these: 25 uM.
As for `COc1ccc(-c2cnc3c(-c4ccsc4)cnn3c2)cc1`, the inhibition is 46%.
